Assay results reported in ChEMBL document CHEMBL1143838, “Candida albicans and Candida dubliniensis respond differently to echinocandin antifungal agents in vitro” (2007).
Values after ≈ are worked out from the molar mass of the structure shown.

Assays:
Assay type in all cases: functional
Candida albicans [1] = experiment: Antifungal activity against Candida albicans NCPF6525 after 24 hrs by EUCAST test
Summary of the method: (§1)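 EUCAST broth microdilution with aqueous doubling dilutions of drug. Inoculum grown overnight at 30°C in NGY, then added to MOPS-buffered RPMI 1640 with 2% glucose at an initial 10^5 yeasts/ml. Incubated 35°C for 24 h. MICs taken from triplicate spectrophotometric dose-response data as 50% and 80% growth-reduction endpoints.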

Candida albicans [2] = experiment: Antifungal activity against Candida albicans T28 after 24 hrs by CLSI M27-A test
Summary of the method: (§2)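 CLSI M27-A broth microdilution with aqueous doubling dilutions of drug. Inoculum grown overnight at 30°C in NGY medium, then added to MOPS-buffered RPMI 1640 at an initial 10^3 yeasts/ml. Incubated 35°C for 24 h. MIC read visually as the lowest concentration giving a marked decrease in visible growth; paradoxical or trailing growth noted.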

Candida albicans [3] = experiment: Antifungal activity against Candida albicans T28 after 24 hrs by EUCAST test; summary of the method: as §1
Candida albicans [4] = experiment: Antifungal activity against Candida albicans T32 after 24 hrs by EUCAST test; summary of the method: as §1
Candida albicans [5] = experiment: Antifungal activity against Candida albicans SC5314 after 24 hrs by CLSI M27-A test; conditions: SC5314, 24 h; summary of the method: as §2
Candida albicans [6] = experiment: Antifungal activity against Candida albicans SCS140136P after 24 hrs by CLSI M27-A test; summary of the method: as §2
Candida albicans [7] = experiment: Antifungal activity against Candida albicans SCS140136P after 24 hrs by EUCAST test; summary of the method: as §1
Candida albicans [8] = experiment: Antifungal activity against Candida albicans SCS67023C after 24 hrs by CLSI M27-A test; summary of the method: as §2
Candida albicans [9] = experiment: Antifungal activity against Candida albicans SCS67023C after 24 hrs by EUCAST test; summary of the method: as §1
Candida albicans [10] = experiment: Antifungal activity against Candida albicans SCS68858 after 24 hrs by CLSI M27-A test; summary of the method: as §2
Candida albicans [11] = experiment: Antifungal activity against Candida albicans SCS68858 after 24 hrs by EUCAST test; summary of the method: as §1
Candida albicans [12] = experiment: Antifungal activity against Candida albicans AM2003/0083 after 24 hrs by CLSI M27-A test; summary of the method: as §2
Candida albicans [13] = experiment: Antifungal activity against Candida albicans AM2003/0083 after 24 hrs by EUCAST test; summary of the method: as §1
Candida albicans [14] = experiment: Antifungal activity against Candida albicans B06-341 after 24 hrs by CLSI M27-A test; summary of the method: as §2
Candida albicans [15] = experiment: Antifungal activity against Candida albicans B06-341 after 24 hrs by EUCAST test; summary of the method: as §1
Candida albicans [16] = experiment: Antifungal activity against Candida albicans HK04M102095 after 24 hrs by CLSI M27-A test; summary of the method: as §2
Candida albicans [17] = experiment: Antifungal activity against Candida albicans JIMS101103 after 24 hrs by EUCAST test; summary of the method: as §1
Candida albicans [18] = experiment: Antifungal activity against Candida albicans JIMS132203 after 24 hrs by CLSI M27-A test; summary of the method: as §2
Candida albicans [19] = experiment: Antifungal activity against Candida albicans JIMS146204 after 24 hrs by CLSI M27-A test; summary of the method: as §2
Candida albicans [20] = experiment: Antifungal activity against Candida albicans JIMS146204 after 24 hrs by EUCAST test; summary of the method: as §1
Candida albicans [21] = experiment: Antifungal activity against Candida albicans NCPF6525 after 24 hrs by CLSI M27-A test; summary of the method: as §2
Candida albicans [22] = experiment: Antifungal activity against Candida albicans NR3 after 24 hrs by CLSI M27-A test; summary of the method: as §2
Candida albicans [23] = experiment: Antifungal activity against Candida albicans T25 after 24 hrs by CLSI M27-A test; summary of the method: as §2
Candida albicans [24] = experiment: Antifungal activity against Candida albicans T25 after 24 hrs by EUCAST test; summary of the method: as §1
Candida albicans [25] = experiment: Antifungal activity against Candida albicans T26 after 24 hrs by CLSI M27-A test; summary of the method: as §2
Candida albicans [26] = experiment: Antifungal activity against Candida albicans Y109 after 24 hrs by CLSI M27-A test; summary of the method: as §2
Candida dubliniensis [27] = experiment: Antifungal activity against Candida dubliniensis 75/043 after 24 hrs by EUCAST test; summary of the method: as §1
Candida dubliniensis [28] = experiment: Antifungal activity against Candida dubliniensis 910Aa after 24 hrs by EUCAST test; summary of the method: as §1
Candida dubliniensis [29] = experiment: Antifungal activity against Candida dubliniensis AMCC after 24 hrs by CLSI M27-A test; summary of the method: as §2
Candida dubliniensis [30] = experiment: Antifungal activity against Candida dubliniensis AMCC after 24 hrs by EUCAST test; summary of the method: as §1
Candida dubliniensis [31] = experiment: Antifungal activity against Candida dubliniensis Leic952 after 24 hrs by CLSI M27-A test
Summary of the method: (§3)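 Broth microdilution with echinocandins as aqueous doubling dilutions. Yeasts were grown overnight at 30°C in NGY and seeded at 10^3 yeasts/ml initial concentration in MOPS-buffered RPMI 1640, then incubated at 35°C for 24 h. The MIC was read visually as the lowest concentration giving a marked decrease in visible growth; paradoxical or trailing growth was noted.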

Candida dubliniensis [32] = experiment: Antifungal activity against Candida dubliniensis Leic952 after 24 hrs by EUCAST test
Summary of the method: (§4)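 Yeasts were grown overnight at 30°C in NGY, then inoculated at 10^5 yeasts/ml initial concentration into MOPS-buffered RPMI 1640 with 2% glucose containing aqueous doubling dilutions of drug. Plates were held at 35°C for 24 h. MICs came from triplicate spectrophotometric dose-response data at 50% and 80% growth-reduction endpoints. Trailing meant a >100-fold gap between these endpoints; paradoxical meant regrowth ≥5% above the curve minimum.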

Candida dubliniensis [33] = experiment: Antifungal activity against Candida dubliniensis SCS17154969-1 after 24 hrs by EUCAST test; summary of the method: as §4
Candida dubliniensis [34] = experiment: Antifungal activity against Candida dubliniensis SCS59662 after 24 hrs by CLSI M27-A test; summary of the method: as §3
Candida dubliniensis [35] = experiment: Antifungal activity against Candida dubliniensis SCS59662 after 24 hrs by EUCAST test; summary of the method: as §4
Candida dubliniensis [36] = experiment: Antifungal activity against Candida dubliniensis SCS65875C after 24 hrs by CLSI M27-A test; summary of the method: as §3
Candida dubliniensis [37] = experiment: Antifungal activity against Candida dubliniensis SCS65875C after 24 hrs by EUCAST test; summary of the method: as §4
Candida dubliniensis [38] = experiment: Antifungal activity against Candida dubliniensis FS after 24 hrs by CLSI M27-A test; summary of the method: as §3
Candida dubliniensis [39] = experiment: Antifungal activity against Candida dubliniensis FS after 24 hrs by EUCAST test; summary of the method: as §4
Candida dubliniensis [40] = experiment: Antifungal activity against Candida dubliniensis IK after 24 hrs by CLSI M27-A test; summary of the method: as §3
Candida dubliniensis [41] = experiment: Antifungal activity against Candida dubliniensis J930936 after 24 hrs by CLSI M27-A test; summary of the method: as §3
Candida dubliniensis [42] = experiment: Antifungal activity against Candida dubliniensis KR after 24 hrs by CLSI M27-A test; summary of the method: as §3
Candida dubliniensis [43] = experiment: Antifungal activity against Candida dubliniensis SCSBB417709 after 24 hrs by EUCAST test; summary of the method: as §4
Candida dubliniensis [44] = experiment: Antifungal activity against Candida dubliniensis ST after 24 hrs by CLSI M27-A test; summary of the method: as §3
Candida dubliniensis [45] = experiment: Antifungal activity against Candida dubliniensis ST after 24 hrs by EUCAST test; summary of the method: as §4
Candida parapsilosis [46] = experiment: Antifungal activity against Candida parapsilosis ATCC 22019 after 24 hrs by CLSI M27-A test; conditions: Lodderomyces parapsilosis, ATCC 22019, 24 h; summary of the method: as §3
Candida parapsilosis [47] = experiment: Antifungal activity against Candida parapsilosis ATCC 22019 after 24 hrs by EUCAST test; conditions: Lodderomyces parapsilosis, ATCC 22019, 24 h; summary of the method: as §4

Compound `CC[C@H](C)C[C@H](C)CCCCCCCCC(=O)N[C@H]1C[C@@H](O)[C@@H](NCCN)NC(=O)[C@@H]2[C@@H](O)CCN2C(=O)[C@H]([C@H](O)CCN)NC(=O)[C@H]([C@H](O)[C@@H](O)c2ccc(O)cc2)NC(=O)[C@@H]2C[C@@H](O)CN2C(=O)[C@H]([C@@H](C)O)NC1=O` [CASPOFUNGIN] has an MIC50 (Candida albicans [1]) of 1 µg/mL (≈ 0.915 µM), an MIC50 (Candida albicans [2]) of 0.25 µg/mL (≈ 0.229 µM) and an MIC50 (Candida albicans [3]) of 0.13 µg/mL (≈ 0.119 µM). It also gave an MIC50 (Candida albicans [4]) of 0.13 µg/mL (≈ 0.119 µM), an MIC50 (Candida albicans [5]) of 0.5 µg/mL (≈ 0.457 µM) and an MIC50 (Candida albicans [6]) of 0.5 µg/mL (≈ 0.457 µM). For the same compound, the MIC50 (Candida albicans [7]) was 0.25 µg/mL (≈ 0.229 µM), the MIC50 (Candida albicans [8]) was 0.5 µg/mL (≈ 0.457 µM) and the MIC50 (Candida albicans [9]) was 0.25 µg/mL (≈ 0.229 µM). For the same compound, the MIC50 (Candida albicans [10]) was 0.5 µg/mL (≈ 0.457 µM), the MIC50 (Candida albicans [11]) was 0.25 µg/mL (≈ 0.229 µM) and the MIC50 (Candida albicans [12]) was 0.5 µg/mL (≈ 0.457 µM). For the same compound, the MIC50 (Candida albicans [13]) was 0.25 µg/mL (≈ 0.229 µM), the MIC50 (Candida albicans [14]) was 0.13 µg/mL (≈ 0.119 µM) and the MIC50 (Candida albicans [15]) was 0.5 µg/mL (≈ 0.457 µM). It also gave an MIC50 (Candida albicans [16]) of 0.5 µg/mL (≈ 0.457 µM), an MIC50 (Candida albicans [17]) of 0.25 µg/mL (≈ 0.229 µM) and an MIC50 (Candida albicans [18]) of 0.5 µg/mL (≈ 0.457 µM). For the same compound, the MIC50 (Candida albicans [19]) was 0.5 µg/mL (≈ 0.457 µM), the MIC50 (Candida albicans [20]) was 0.25 µg/mL (≈ 0.229 µM) and the MIC50 (Candida albicans [21]) was 0.13 µg/mL (≈ 0.119 µM). It also gave an MIC50 (Candida albicans [22]) of 8 µg/mL (≈ 7.32 µM), an MIC50 (Candida albicans [23]) of 8 µg/mL (≈ 7.32 µM) and an MIC50 (Candida albicans [24]) of 8 µg/mL (≈ 7.32 µM). For the same compound, the MIC50 (Candida albicans [25]) was 8 µg/mL (≈ 7.32 µM), the MIC50 (Candida albicans [26]) was 4 µg/mL (≈ 3.66 µM) and the MIC50 (Candida dubliniensis [27]) was 0.25 µg/mL (≈ 0.229 µM). For the same compound, the MIC50 (Candida dubliniensis [28]) was 0.25 µg/mL (≈ 0.229 µM), the MIC50 (Candida dubliniensis [29]) was 0.5 µg/mL (≈ 0.457 µM) and the MIC50 (Candida dubliniensis [30]) was 0.25 µg/mL (≈ 0.229 µM). It also gave an MIC50 (Candida dubliniensis [31]) of 0.5 µg/mL (≈ 0.457 µM), an MIC50 (Candida dubliniensis [32]) of 0.25 µg/mL (≈ 0.229 µM) and an MIC50 (Candida dubliniensis [33]) of 0.5 µg/mL (≈ 0.457 µM). For the same compound, the MIC50 (Candida dubliniensis [34]) was 0.5 µg/mL (≈ 0.457 µM), the MIC50 (Candida dubliniensis [35]) was 0.5 µg/mL (≈ 0.457 µM) and the MIC50 (Candida dubliniensis [36]) was 0.5 µg/mL (≈ 0.457 µM). For the same compound, the MIC50 (Candida dubliniensis [37]) was 8 µg/mL (≈ 7.32 µM), the MIC50 (Candida dubliniensis [38]) was 0.5 µg/mL (≈ 0.457 µM) and the MIC50 (Candida dubliniensis [39]) was 16 µg/mL (≈ 14.6 µM). The MIC50 (Candida dubliniensis [40]) was 0.5 µg/mL (≈ 0.457 µM), the MIC50 (Candida dubliniensis [41]) was 0.5 µg/mL (≈ 0.457 µM) and the MIC50 (Candida dubliniensis [42]) was 0.5 µg/mL (≈ 0.457 µM). The MIC50 (Candida dubliniensis [43]) was 0.25 µg/mL (≈ 0.229 µM), the MIC50 (Candida dubliniensis [44]) was 0.5 µg/mL (≈ 0.457 µM) and the MIC50 (Candida dubliniensis [45]) was 0.5 µg/mL (≈ 0.457 µM). For the same compound, the MIC50 (Candida parapsilosis [46]) was 1 µg/mL (≈ 0.915 µM) and the MIC50 (Candida parapsilosis [47]) was 1 µg/mL (≈ 0.915 µM).
